Source: PubChem BioAssay (several laboratories)
AI-2 QS modul – modulates the Vibrio harveyi AI-2 quorum sensing system; Vibrio harveyi JMH597 AI-2 luminescence/OD600 ratio, 9 h; active compounds read low; strain lacks LuxN and CqsS sensors; 0 = neutral-control median; activity change, % at 7.5 µM; 0.4% of 300,000 active; AID 2094; in the data active means activity change below about -75%, passing the limit was not always enough;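 further: luminescence divided by OD600 gain over 9 h not by final OD600 alone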
AHR act – human AHR activation; P35869; AHR-responsive luciferase reporter cells, luminescence; 2.5% of 320,000 active; activation, % at 5 µM; in the data active means activation above about 47%;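 further: 0% = vehicle wells and 100% = reference agonist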
bovine MsrA act – bovine methionine sulfoxide reductase A activation; purified bovine MsrA, absorbance read-out; activation, % at 10.6 µM; 0.3% of 360,000 active; in the data active means activation above about 7.5%;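 further: 0% = vehicle and 100% = reference activator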
HTR2A ag – activates the mouse 5-HT2A serotonin receptor; CHO-K1 mHTR2A beta-arrestin complementation, luminescence; percent of 30 µM serotonin response; activation, % at 7.6 µM; 0.66% of 360,000 active;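 active means activation above a run cutoff, the mean activation of all tested compounds plus 3 SD, cut at about 14% in these data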;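 further: 0% = plate median of compound wells and 100% = 30 µM serotonin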
Target sequence (P35363 whole entry, looked up): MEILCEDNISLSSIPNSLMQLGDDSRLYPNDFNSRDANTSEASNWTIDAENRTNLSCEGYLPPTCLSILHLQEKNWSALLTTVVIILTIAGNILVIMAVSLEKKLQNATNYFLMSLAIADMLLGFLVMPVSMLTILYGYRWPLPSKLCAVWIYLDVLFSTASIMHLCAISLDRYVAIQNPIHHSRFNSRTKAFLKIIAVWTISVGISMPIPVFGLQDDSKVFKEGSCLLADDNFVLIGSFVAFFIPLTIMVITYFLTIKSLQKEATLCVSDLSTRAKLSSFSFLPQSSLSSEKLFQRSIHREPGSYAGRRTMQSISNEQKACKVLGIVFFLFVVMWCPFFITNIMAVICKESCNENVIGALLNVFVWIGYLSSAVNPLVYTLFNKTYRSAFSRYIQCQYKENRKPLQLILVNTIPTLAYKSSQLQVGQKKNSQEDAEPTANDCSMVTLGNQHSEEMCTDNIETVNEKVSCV
MsrA inh – inhibits bovine methionine sulfoxide reductase A; purified bovine MsrA, absorbance read-out; inhibition, % at 15.5 µM; 0.75% of 360,000 active; in the data active means inhibition above about 4.5%;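 further: 0% = vehicle wells with enzyme and 100% = reference inhibitor wells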
TbMetRS inhib – blocks T. brucei methionyl-tRNA synthetase activity; purified T. brucei MetRS, ATP depletion, Kinase-Glo luminescence; inhibition, % at 11.9 µM; 0.4% of 360,000 active;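 active means inhibition above a per-plate cutoff of the control wells' mean inhibition plus 3 SD, cut at about 5.5% in these data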;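 further: 0% = DMSO wells median and 100% = median of wells with control inhibitor compound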
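assay system = parasite MetRS enzyme | timing = 15 min preincubation, 2 h reaction, all 25 °C | evaluation = percent inhibition relative to median high and low control wells | medium = HEPES buffer containing pyrophosphatase, BSA, spermine, DTT | compound = single dose, 11.9 µM final nominal, 0.9% final DMSO | detection = Kinase-Glo luminescence, ATP depletion format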
An asterisk follows results filed as active. This is a sample that favours compounds with a hit; in the whole collection about 4.4% have one here.

Screening CCCc1cc2c(=O)c(-c3ccccn3)c(C)oc2cc1O returned AI-2 QS modul -10, AHR act 65*, bovine MsrA act -1, HTR2A ag -4, MsrA inh 2 and TbMetRS inhib 0.
For CC(=O)Nc1ccc(C(=O)Nc2ccc3c(c2)OCO3)cc1 the results were AI-2 QS modul 21, AHR act 11, bovine MsrA act -3, HTR2A ag 0, MsrA inh 0 and TbMetRS inhib -1.
Screening C=CCCC1CN(Cc2ccc(OC)cc2)S(=O)(=O)c2c(Oc3ccc(C(C)C)cc3)cccc2O1 (centres undefined) returned MsrA inh 1.
Screening O=C(O)c1ccccc1C(=O)Nc1cccc([N+](=O)[O-])c1 returned AI-2 QS modul 19, AHR act -1, bovine MsrA act -3, HTR2A ag 3, MsrA inh 0 and TbMetRS inhib -1.
For COc1ccccc1-n1cc(-c2ccc(Br)cc2)[nH]c1=S the results were AI-2 QS modul -9, AHR act 78*, bovine MsrA act -1, HTR2A ag -1, MsrA inh 1 and TbMetRS inhib 2.
Screening CC(C)(CNc1ccc(S(=O)(=O)C(F)(F)F)cc1[N+](=O)[O-])N1CCOCC1 returned AI-2 QS modul 20, AHR act 1, bovine MsrA act -6, HTR2A ag -1, MsrA inh -1 and TbMetRS inhib -1.
For O=C(Nc1ccc(C(=O)O)cc1)/C(=C\C=C\c1ccccc1)NC(=O)c1ccccc1Cl the results were AI-2 QS modul 7, AHR act 3, bovine MsrA act -7, HTR2A ag -1, MsrA inh 5.8* and TbMetRS inhib 0.
COc1ccccc1NC(=O)c1cnc(Nc2ccccc2OC)c2ccccc12 was read as AI-2 QS modul 16, AHR act 73*, bovine MsrA act -5, HTR2A ag -3, MsrA inh 2 and TbMetRS inhib -1.
Screening CCCNC(=O)CN1CCC(c2nc3ccccc3[nH]2)CC1 returned AI-2 QS modul 18, AHR act 0, bovine MsrA act -3, HTR2A ag 5, MsrA inh 1 and TbMetRS inhib 0.
Screening N#CCSc1ccc(-c2nc3ccccc3[nH]2)cn1 returned AI-2 QS modul 23, AHR act 11, bovine MsrA act -4, HTR2A ag 0, MsrA inh 4 and TbMetRS inhib 4.
Cc1cc(Nc2cccc(Cl)c2)nc(N2CCOCC2)n1 was read as AI-2 QS modul 10, AHR act 52*, bovine MsrA act -1, HTR2A ag 0, MsrA inh -1 and TbMetRS inhib 1.
Screening Cc1ccc(-c2ccc(/C=C(\C#N)C(N)=S)n2C)cc1 returned AI-2 QS modul 4, AHR act 79*, bovine MsrA act -3, HTR2A ag -9, MsrA inh -1 and TbMetRS inhib 1.
CSc1ccccc1C(=O)N1CCC(n2nccc2NC(=O)C(C)(C)C)CC1 was read as AI-2 QS modul 7, AHR act 1, bovine MsrA act -4, HTR2A ag -2, MsrA inh 0 and TbMetRS inhib 0.
`Cc1ccc(C(=O)c2ccc([N+](=O)[O-])cc2)cc1` gave AI-2 QS modul 13, AHR act -9, bovine MsrA act -2, HTR2A ag -6, MsrA inh 1 and TbMetRS inhib 0.
For O=C(NCc1ccccc1)C1CCC(CNc2c(N3CCCCC3)c(=O)c2=O)CC1 (centres undefined) the results were AI-2 QS modul 6, AHR act -2, bovine MsrA act 2, HTR2A ag 1, MsrA inh 1 and TbMetRS inhib 0.
CC(C)(C)c1ccc(N2C(=O)Cc3c2nc(N)c(C#N)c3N)cc1 was read as AI-2 QS modul 37, AHR act 76*, bovine MsrA act -16, HTR2A ag 8, MsrA inh 3 and TbMetRS inhib -1.
For O=C(N/N=C/c1c[nH]c2ccc(Br)cc12)c1ccncc1 the results were AI-2 QS modul 10, AHR act 74*, bovine MsrA act -15, HTR2A ag -2, MsrA inh 3 and TbMetRS inhib 0.
For CCOC(CNC(=O)c1cccn2c(=O)c3c(C)c(C)sc3nc12)OCC the results were AI-2 QS modul 15, AHR act 8, bovine MsrA act -2, HTR2A ag -1, MsrA inh 1 and TbMetRS inhib -1.
`CC(=O)Nc1cccc(NC(=O)c2oc3ccccc3c2C)c1` gave AI-2 QS modul 6, AHR act 113* and MsrA inh 1.
